Test results: ChEMBL document CHEMBL1799996, “Novel C8-linked pyrrolobenzodiazepine (PBD)-heterocycle conjugates that recognize DNA sequences containing an inverted CCAAT box” (2011)

What was measured:
[1] = test system: Nucleic Acid; test: Binding affinity to calf thymus DNA assessed as change in melting temperature at 5 uM at pH 7 after 4 hrs by thermal denaturation assay; type: nucleic-acid assay; settings: Bos taurus
[2] = test system: Nucleic Acid; test: Binding affinity to calf thymus DNA assessed as change in melting temperature at 5 uM at pH 7 after 18 hrs by thermal denaturation assay; type: nucleic-acid assay; settings: Bos taurus
[3] = Cytotoxicity against human NCI60 cells; type: functional
Method in brief: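 NCI 60-cell-line panel. GI50, TGI and LC50 (50% growth inhibition, total growth inhibition and 50% lethality) are given as the mean across all 60 lines.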

[4] = test system: Nucleic Acid; test: Binding affinity to ICB1 site of human topoisomerase 2alpha promoter after 17 hrs by DNase 1 footprinting assay; type: nucleic-acid assay
Method in brief: (§1)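 Reported value is the lowest conjugate concentration that gives a measurable footprint at the respective inverted CCAAT site.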

[5] = test system: Nucleic Acid; test: Binding affinity to ICB2 site of human topoisomerase 2alpha promoter after 17 hrs by DNase 1 footprinting assay; type: nucleic-acid assay; method in brief: as §1

SMILES | ΔTm [1] [°C] | ΔTm [2] [°C] | GI50 [3] [µM] | LC50 (50% lethal concentration) [3] [µM] | TGI [3] [µM] | Activity [4] [µM] | Activity [5] [µM]
COC(=O)CCCOc1cc2c(cc1OC)C(=O)N1CCC[C@H]1C=N2 | 0.3 | 0.4 | 1.74 | 46.8 | 11.8 |  | 
COC(=O)c1cc(NC(=O)c2cc(NC(=O)CCCOc3cc4c(cc3OC)C(=O)N3CCC[C@H]3C=N4)cn2C)cn1C | 14.5 | 15.1 | 0.011 | 10 | 0.12 | 1 | 1
